Data set [1] in a line: Inhibition of human FTase. In outline:
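Human FTase (50 ng purified enzyme) with His6-K-Ras4B (1 µM) and [3H]farnesyl diphosphate (500 nM) in 50 mM Tris-HCl pH 7.7, 5 mM MgCl2, 5 µM ZnCl2, 2 mM DTT, 0.2% octyl-glucoside. Incubated 30 min at room temperature, stopped with SDS. Protein precipitated with cold trichloroacetic acid and filter-collected, then 3H counted. Percent inhibition calculated against DMSO vehicle control.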

Data set [2] is described as follows: Metabolic stability in mouse liver microsomes. It counts as ADME, Microsome. Put shortly: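 Compound at 0.0010 mg/mL final was preincubated 5.0 min at 37 °C with mouse liver microsomes (1.0 mg/mL final, 100 mmol/L potassium phosphate, pH 7.4). Reaction was started with NADPH-generating system, NADPH system plus UDPGA (100 mmol/L), or UDPGA alone, then run 30 min at 37 °C. Quenched with acetonitrile internal standard and read by HPLC. Residual ratio is the 30-min concentration divided by the initial concentration.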
For orientation: Microsomes from liver hold many membrane-bound enzymes, among them those of drug oxidation.

By IC50 is commonly meant the concentration that gives 50% inhibition. Read a high IC50 as weaker potency in that assay.

SMILES strings stand for the structures.

For `Cn1cnc(CN2CC[C@@H](c3ccccc3Br)[C@H]([N+](=O)[O-])[C@H]2c2ccccc2)c1` (racemic), the IC50 in data set [1] was > 500 nM.

`Cn1cncc1CN1CC[C@@H](c2ccccc2Br)[C@H]([N+](=O)[O-])[C@H]1c1ccccc1` (racemic) showed an IC50 in data set [1] of 17 nM.

With `CCc1ccccc1[C@@H]1CCN(Cc2cccnc2)[C@@H](c2ccccc2)[C@H]1C(=O)O` (racemic), in data set [1], the IC50 was > 500 nM.

As to `CCc1ccccc1[C@@H]1CCN(Cc2cccnc2)[C@@H](c2ccccc2)[C@H]1C(C)=O` (racemic), the IC50 in data set [1] was determined as 42 nM.

`CCc1ccccc1[C@@H]1CCN(Cc2cccnc2)[C@@H](c2ccccc2)[C@H]1C(=O)OC` (racemic): inhibition in data set [1] was half-maximal at 95 nM (IC50).

Take `O=[N+]([O-])[C@@H]1[C@@H](c2ccc(O)c(I)c2)N(Cc2cccnc2)CC[C@H]1c1ccccc1Br` (racemic): in data set [1], the IC50 was > 500 nM.

For `O=[N+]([O-])[C@@H]1[C@@H](c2ccc(O)c(O)c2)N(Cc2cccnc2)CC[C@H]1c1ccccc1Br` (racemic), it took 3.7 nM to reach half-maximal inhibition in data set [1] (IC50).

As to `COc1cc([C@@H]2[C@@H]([N+](=O)[O-])[C@H](c3ccccc3Br)CCN2Cc2cccnc2)ccc1O` (racemic), the IC50 in data set [1] worked out at 180 nM.

`CCc1ccccc1[C@@H]1CCN(Cc2cccnc2)[C@H](c2ccc(O)c(N)c2)[C@H]1[N+](=O)[O-]` (racemic) displayed an IC50 in data set [1] of 46 nM.

Regarding `CCNc1cc([C@@H]2[C@@H]([N+](=O)[O-])[C@H](c3ccccc3Br)CCN2Cc2cccnc2)ccc1O` (racemic), in data set [1], the IC50 came to 50 nM.

Regarding `CC(=O)Nc1cc([C@H]2[C@H]([N+](=O)[O-])[C@@H](c3ccccc3Br)CCN2Cc2cccnc2)ccc1O` (racemic), the IC50 in data set [1] amounted to 27 nM.

In data set [1], `COC(=O)Nc1cc([C@H]2[C@H]([N+](=O)[O-])[C@@H](c3ccccc3Br)CCN2Cc2cccnc2)ccc1O` (racemic) registered an IC50 of 14 nM.

Consider `CCc1ccccc1[C@H]1CCN(Cc2cccnc2)[C@@H](c2ccc(O)c(NS(C)(=O)=O)c2)[C@@H]1[N+](=O)[O-]` (racemic), for which, in data set [1], the IC50 was 4.6 nM.

Compound `CCS(=O)(=O)Nc1cc([C@H]2[C@H]([N+](=O)[O-])[C@@H](c3ccccc3Br)CCN2Cc2cccnc2)ccc1O` (racemic) came in with a concentration for half-maximal inhibition (IC50) in data set [1] of 5.9 nM.

In turn, `NS(=O)(=O)Nc1cc([C@H]2[C@H]([N+](=O)[O-])[C@@H](c3ccccc3Br)CCN2Cc2cccnc2)ccc1O` (racemic) displayed an IC50 in data set [1] of 3 nM.

For the compound `Cc1ccc(S(=O)(=O)Nc2cc([C@H]3[C@H]([N+](=O)[O-])[C@@H](c4ccccc4Br)CCN3Cc3cccnc3)ccc2O)cc1` (racemic), the IC50 in data set [1] came to 270 nM.

Turning to `CCc1ccccc1[C@H]1CCN(Cc2cccnc2)[C@@H](c2ccc(O)c(NS(N)(=O)=O)c2)[C@@H]1[N+](=O)[O-]` (racemic), in data set [2], the Stability entry is recorded as “Stable”. The IC50 in data set [1] stood at 4.5 nM.

Turning to `COc1ccc([C@@H]2[C@@H]([N+](=O)[O-])[C@H](c3ccccc3Br)CCN2Cc2cccnc2)cc1` (racemic), the IC50 in data set [1] was > 500 nM.

The compound `O=[N+]([O-])[C@@H]1[C@@H](c2ccccc2)N(Cc2cccnc2)CC[C@H]1c1ccccc1Br` (racemic) came in with an IC50 in data set [1] of 16 nM.

`O=[N+]([O-])[C@@H]1[C@@H](c2ccsc2)N(Cc2cccnc2)CC[C@H]1c1ccccc1Br` (racemic) came in with an IC50 in data set [1] of 36 nM.

In data set [1], `CCc1ccccc1[C@@H]1CCN(Cc2cccnc2)[C@H](c2ccc(O)c(NCc3ccncc3)c2)[C@H]1[N+](=O)[O-]` (racemic) yielded an IC50 of 12 nM.

`O=[N+]([O-])[C@H]1[C@H](c2ccccc2Br)CCN(Cc2cccnc2)[C@H]1c1ccccn1` (racemic) displayed an IC50 in data set [1] of 25 nM.

Turning to `O=[N+]([O-])[C@@H]1[C@@H](c2cccnc2)N(Cc2cccnc2)CC[C@H]1c1ccccc1Br` (racemic), the IC50 in data set [1] is > 500 nM.

As for `CS(=O)(=O)Nc1cc([C@H]2[C@H]([N+](=O)[O-])[C@@H](c3ccccc3Br)CCN2Cc2cccnc2)ccc1O` (racemic), in data set [1], inhibition was half-maximal at 4.3 nM (IC50).

Compound `NC(=O)Nc1cc([C@H]2[C@H]([N+](=O)[O-])[C@@H](c3ccccc3Br)CCN2Cc2cccnc2)ccc1O` (racemic) gave an IC50 in data set [1] of 15 nM.

On to `Nc1cc([C@@H]2[C@@H]([N+](=O)[O-])[C@H](c3ccccc3Br)CCN2Cc2cccnc2)ccc1O` (racemic), for which the midpoint of inhibition in data set [1], the IC50, lay at 13 nM.

As to `CC(C)Nc1cc([C@@H]2[C@@H]([N+](=O)[O-])[C@H](c3ccccc3Br)CCN2Cc2cccnc2)ccc1O` (racemic), in data set [1], the IC50 was 98 nM.

`CCc1ccccc1[C@H]1CCN(Cc2cccnc2)[C@@H](c2ccc(O)c(NC(N)=O)c2)[C@@H]1[N+](=O)[O-]` (racemic) returned an IC50 in data set [1] of 6.2 nM.

`CCc1ccccc1[C@@H]1CCN(Cc2cccnc2)[C@H](c2ccc(O)c(NCc3ccccc3)c2)[C@H]1[N+](=O)[O-]` (racemic) had an IC50 in data set [1] of 121 nM.

In data set [1], `CCc1ccccc1[C@@H]1CCN(Cc2cccnc2)[C@H](c2ccc(O)c(NCc3ccccn3)c2)[C@H]1[N+](=O)[O-]` (racemic) gave a half-inhibitory concentration (IC50) of 23 nM.

The compound `CCc1ccccc1[C@@H]1CCN(Cc2cccnc2)[C@H](c2ccc(O)c(NCc3cccnc3)c2)[C@H]1[N+](=O)[O-]` (racemic) had an IC50 in data set [1] of 24 nM.

For the compound `O=[N+]([O-])[C@@H]1[C@@H](c2ccc(O)cc2)N(Cc2cccnc2)CC[C@H]1c1ccccc1Br` (racemic), the IC50 in data set [1] is 5.4 nM.

In the case of `O=[N+]([O-])c1cc([C@@H]2[C@@H]([N+](=O)[O-])[C@H](c3ccccc3Br)CCN2Cc2cccnc2)ccc1O` (racemic), the half-maximal inhibitory concentration (IC50) in data set [1] is > 500 nM.

In the case of `CCc1ccccc1[C@@H]1CCN(Cc2cccnc2)[C@@H](c2ccccc2)[C@H]1C(=O)NC` (racemic), the concentration for half-maximal inhibition (IC50) in data set [1] was > 500 nM.

Turning to `O=[N+]([O-])[C@@H]1[C@@H](c2ccc3[nH]cnc3c2)N(Cc2cccnc2)CC[C@H]1c1ccccc1Br` (racemic), the half-inhibitory concentration (IC50) in data set [1] was > 500 nM.

`CCc1ccccc1[C@@H]1CCN(Cc2cccnc2)[C@@H](c2ccccc2)[C@H]1CO` (racemic): in data set [1], the IC50 is > 500 nM.

On to `C=CCOC(=O)[C@H]1[C@H](c2ccccc2CC)CCN(Cc2cccnc2)[C@H]1c1ccccc1` (racemic), for which the IC50 in data set [1] is > 500 nM.

For the compound `O=[N+]([O-])[C@@H]1[C@@H](c2ccccc2)N(Cc2cnc[nH]2)CC[C@H]1c1ccccc1Br` (racemic), the IC50 in data set [1] was > 500 nM.

In data set [1], `N#Cc1ccc(Cn2cncc2CN2CC[C@@H](c3ccccc3Br)[C@H]([N+](=O)[O-])[C@H]2c2ccccc2)cc1` (racemic) had an IC50 of 44 nM.

(Values after ChEMBL document CHEMBL1146313, “Design and synthesis of piperidine farnesyltransferase inhibitors with reduced glucuronidation potential” (Bioorg Med Chem, 2007).)
